In article PMC8244166 (Neuron, 2020):
Values joined by “and” are separate entries in the source; they are usually repeats but may differ in a detail not shown here. Equal values may be shown once.

Key:
[1] = system: Glu864Trp channel; assay: Single channel recordings, point mutant; type: cell-based, human; details: +80 mV
[2] = target: T1, hTRPA1 (Homo sapiens, UniProt O75762); assay: Whole-cell voltage-clamp recordings of TRPA1-expressing HEK293-F cells; type: cell-based; details: for current of second application compared to the first: whole-cell, n = 3
T1 sequence (O75762 whole entry): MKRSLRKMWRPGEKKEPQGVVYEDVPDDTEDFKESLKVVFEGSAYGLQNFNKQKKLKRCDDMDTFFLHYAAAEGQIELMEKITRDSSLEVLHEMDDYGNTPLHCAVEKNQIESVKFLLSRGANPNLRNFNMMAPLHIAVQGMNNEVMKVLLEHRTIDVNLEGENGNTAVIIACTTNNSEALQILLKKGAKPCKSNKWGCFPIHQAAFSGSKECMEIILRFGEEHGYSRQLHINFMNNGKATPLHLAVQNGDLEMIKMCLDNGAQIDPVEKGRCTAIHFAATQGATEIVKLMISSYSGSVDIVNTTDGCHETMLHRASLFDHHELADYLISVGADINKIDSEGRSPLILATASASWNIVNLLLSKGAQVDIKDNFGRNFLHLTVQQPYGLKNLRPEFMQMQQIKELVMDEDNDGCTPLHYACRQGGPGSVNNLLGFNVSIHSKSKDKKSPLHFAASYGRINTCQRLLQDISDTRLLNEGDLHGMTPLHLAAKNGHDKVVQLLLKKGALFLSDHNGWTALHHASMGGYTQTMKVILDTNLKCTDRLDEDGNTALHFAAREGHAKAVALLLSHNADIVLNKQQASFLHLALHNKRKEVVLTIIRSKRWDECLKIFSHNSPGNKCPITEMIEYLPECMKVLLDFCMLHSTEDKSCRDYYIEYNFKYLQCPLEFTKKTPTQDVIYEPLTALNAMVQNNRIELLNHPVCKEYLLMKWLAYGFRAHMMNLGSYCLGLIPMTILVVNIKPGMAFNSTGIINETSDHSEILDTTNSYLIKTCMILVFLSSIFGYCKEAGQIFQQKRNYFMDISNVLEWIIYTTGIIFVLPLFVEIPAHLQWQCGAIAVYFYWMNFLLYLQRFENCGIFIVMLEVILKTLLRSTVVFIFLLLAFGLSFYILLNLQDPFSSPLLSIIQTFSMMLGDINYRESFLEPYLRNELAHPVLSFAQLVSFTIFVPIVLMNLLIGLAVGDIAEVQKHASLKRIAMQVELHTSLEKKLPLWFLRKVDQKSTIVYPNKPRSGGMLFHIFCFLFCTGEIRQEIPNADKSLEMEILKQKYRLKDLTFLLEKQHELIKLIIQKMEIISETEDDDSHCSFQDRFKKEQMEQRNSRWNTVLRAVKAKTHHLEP

[3] = system: TRPA1 channel; assay: Inside-out single channel / macropatch recordings; type: cell-based, human; details: for y (single channel conductance) / Px/PNa (ion selectivity against Na+): 1 μM GNE551, 10 μM AITC; for Erev (reversal potential) / opening frequency / single channel open probability (Po): 1 μM GNE551 (n = 5); for Erev (reversal potential): 10 μM AITC (n = 4); for channel desensitization: nominally Ca2+-free solutions, AITC 10 μM, GNE551 1 μM; for opening frequency / single channel open probability (Po) / open state dwell time: inside-out; for opening frequency / single channel open probability (Po): +80 mV, 100 nM WaTx (n = 8); for open state dwell time: agonist-activated channels
[4] = Glutathione reactivity assay; type: physicochemical; details: 10 μM compound, 1 mM glutathione, pH7.4, 37°C, 30 minutes
Summary of the method: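 The test compound (10 μM) is incubated with or without 1 mM glutathione in 50 mM potassium phosphate, pH7.4, at 37°C for 30 minutes, and the reaction is stopped on ice. Samples run by UHPLC-MS on a C18 column at 40 °C and 0.4 mL/min, with a 0.1% formic acid water/acetonitrile gradient of 5–50% B over 15 minutes, then a 95% B wash.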

[5] = system: Gln940Val TRPA1; assay: Whole-cell patch clamp, point mutant; type: cell-based, human; details: GNE551 1.5 μM, AITC positive control, n = 4
Summary of the method: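 HEK293-F cells are recorded whole-cell one day after transient transfection. From a 0 mV holding potential, the protocol is 10 msec at −80 mV, a 200 msec ramp to +80 mV, then 10 msec at +80 mV, applied once per second. Nominally Ca2+-free solutions are used: bath NaCl/HEPES with 0.1 mM EGTA, pH 7.4; pipette CsF with 10 mM EGTA, pH 7.2. Compounds are delivered by fast solution exchange.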

[6] = system: TRPA1 Glu864Trp mutant; assay: Ca2+ assay, point mutant; type: cell-based, human; details: high background Ca2+ signals
Summary of the method: (§1)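 HEK293-F cells are transiently transfected with the TRPA1 construct one day before imaging. Cells are loaded with a calcium-sensitive dye for 1 h at 37 °C. Compound is added and fluorescence (Ca2+ RFU) is recorded on a kinetic fluorescence imager. EC50 comes from nonlinear regression constrained to EC50 > 0, Bottom = 0 and Hill slope between 1 and 3.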

[7] = system: rat hind paw nocifensive behavior; assay: Nocifensive behavior after intraplantar agonist injection; type: in vivo; details: for cumulative nocifensive time: n = 7
Summary of the method: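 Male Sprague-Dawley rats aged 8 weeks or older are used; KO versus WT littermates from heterozygote crosses include both sexes. Under light restraint, a unilateral intraplantar injection of 25 μL is given with a 30-gauge needle: reference electrophile 0.1% or test agonist 10 mM. Rats are video-recorded 15 min (reference) or 30 min (test agonist) during the light phase. Licking, flicking and guarding time is scored blind offline, and groups are compared by two-tailed t-test.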

[8] = system: AITC-evoked nocifensive behavior; assay: Inhibition of AITC-evoked nocifensive behavior, PK/PD; type: in vivo, rat; details: 30 mg/kg dosing
[9] = system: GNE551-evoked nocifensive behavior; assay: Inhibition of GNE551-evoked nocifensive behavior, PK/PD; type: in vivo, rat
[10] = Rat pharmacokinetics after oral gavage; type: in vivo
[11] = target: T1, hTRPA1; assay: Ca2+ influx assay, HEK293-F cells expressing human TRPA1; type: cell-based
[12] = system: human TRPV1; assay: Ion channel selectivity test; type: cell-based; details: 20 μM
[13] = system: human TRPM8; assay: Ion channel selectivity test; type: cell-based; details: 20 μM
[14] = system: human TRPC6; assay: Ion channel selectivity test; type: cell-based; details: 20 μM
[15] = system: human potassium channel hERG1; assay: Ion channel selectivity test; type: cell-based; details: 10 μM
[16] = system: Cav1.2 (L-dihydropyridine site); assay: CEREP panel binding inhibition
[17] = system: NK1 receptor; assay: CEREP panel binding inhibition; details: 10 μM
[18] = system: NK1 receptor; assay: NK1 receptor agonist / antagonist assay; type: cell-based; details: up to 30 μM
[19] = system: Cav1.2; assay: Cav1.2 assay; type: cell-based; details: up to 30 μM
[20] = system: TRPA1 from rhesus monkey; assay: Ca2+ assay, species TRPA1; type: cell-based
Summary of the method: as §1

[21] = system: TRPA1 from dog; assay: Ca2+ assay, species TRPA1; type: cell-based
Summary of the method: as §1

[22] = system: TRPA1 from guinea pig; assay: Ca2+ assay, species TRPA1; type: cell-based
Summary of the method: as §1

[23] = system: TRPA1 from rat; assay: Ca2+ assay, species TRPA1; type: cell-based
Summary of the method: as §1

[24] = system: chicken TRPA1; assay: Ca2+ assay, species TRPA1; type: cell-based; details: concentration as high as 50 μM
Summary of the method: as §1

[25] = system: chimera containing S1-S6 domains of chicken TRPA1; assay: Ca2+ assay, human-chicken chimera; type: cell-based
Summary of the method: as §1

[26] = system: Gln940Val mutant human channel; assay: Ca2+ assay, point mutant; type: cell-based
Summary of the method: as §1

[27] = system: TRPA1 Ser873Val/Thr874Leu; assay: Ca2+ assay, point mutant; type: cell-based, human
Summary of the method: as §1

[28] = system: TRPA1 Phe909Ala; assay: Ca2+ assay, point mutant; type: cell-based, human
Summary of the method: as §1

[29] = system: TRPA1 Tyr840 to Phe; assay: Ca2+ assay, point mutant; type: cell-based, human; details: versus wild type
Summary of the method: as §1

[30] = system: TRPA1 Tyr840 to Trp, His, Leu, or Ala; assay: Ca2+ assay, point mutants; type: cell-based, human
Summary of the method: as §1

[31] = system: TRPA1 Gln940 to Asn, Val or Ala; assay: Ca2+ assay, point mutants; type: cell-based, human
Summary of the method: as §1

[32] = system: TRPA1 Ser887 to Trp or Met; assay: Ca2+ assay, point mutants; type: cell-based, human
Summary of the method: as §1

[33] = system: rat dorsal root ganglion neurons; assay: Ca2+ influx in dorsal root ganglion neurons; type: cell-based; details: WT versus TRPA1 KO rats
[34] = target: T1, hTRPA1
[35] = target: the molecule itself; assay: cryo-EM structure

CCC(=N\O)/C(C)=C/c1ccc(F)cc1 [A-967079, reference compound]
block of high basal activity ([1]; A-967079 1 μM): blocked

C=CCN=C=S [AITC, allyl isothiocyanate, reference compound]
current of second application compared to the first ([2]; −80 mV): 19.4 ± 4.3%
y (single channel conductance) ([3]; cation Ca2+): 30.9 ± 6.2 pS
Erev (reversal potential) ([3]; cation Mg2+): −19.1 ± 1.5 mV
y (single channel conductance) ([3]; cation Mg2+): 30.1 ± 6.8 pS
y (single channel conductance) ([3]; cation Na+): 134.9 ± 11.6 pS
channel desensitization [3]: desensitized within seconds
glutathione adduct formation [4]: formed a glutathione adduct
activation of mutant channel [5]: robust response
response of mutant to agonist stimulation [6]: almost lost responses
nocifensive response ([7]; after 10 min, AITC 0.1%, 25 μl): completely disappeared
cumulative nocifensive time ([7]; first 5 min period, AITC 0.1%, 25 μl, WT rats): 102 ± 19 s
nocifensive behavior ([7]; intraplantar AITC 0.1%, 25 μl, WT and TRPA1 KO rats): elicited nocifensive behavior in wild type (WT) but not in knock out (KO) rats
cumulative nocifensive time ([7]; second 5 min period, AITC 0.1%, 25 μl, WT rats): 57.7 ± 11.1 s

Cn1cnc2ncn(Cc3nc(CCc4ccc(Cl)cc4)no3)c(=O)c21 [AMG0902]
block of AITC-induced response [8]: 86%
block of GNE551-induced response ([9]; 30 mg/kg): 38%
latency to GNE551-induced nocifensive behavior ([9]; increasing oral doses of antagonist): lengthened the latency
Tmax (time point of maximal plasma concentration) [10]: 1 h

COc1ccc(OC)c(NC(=O)c2nnn(Cc3ccc(Br)cc3F)c2N)c1 [GNE551, 5-amino-1-(4-bromo-2-fluorobenzyl)-N-(2,5-dimethoxyphenyl)-1H-1,2,3-triazole-4-carboxamide]
EC50 [11]: 254 nM
efficacy compared to AITC ([11]; Ca2+ influx, human TRPA1): equally efficacious
EC50 [2]: 141 nM
current of second application compared to the first ([2]; +80 mV): 93.5 ± 0.5%
current of second application compared to the first ([2]; −80 mV): 89.0 ± 6.3%
Erev (reversal potential) ([3]; cation Ca2+): −25.6 ± 1.1 mV
Px/PNa (ion selectivity against Na+) ([3]; cation Ca2+): 15.7 ± 1.1
y (single channel conductance) ([3]; cation Ca2+): 21.6 ± 2.8 pS
Erev (reversal potential) ([3]; cation Mg2+): −13.2± 2.7 mV
Px/PNa (ion selectivity against Na+) ([3]; cation Mg2+): 7.2 ± 1.3
y (single channel conductance) ([3]; cation Na+): 101.4 ± 6.8 pS
opening frequency [3]: 4.6 ± 0.6 Hz
single channel open probability (Po) [3]: 0.41 ± 0.07 and 0.41
open state dwell time [3]: 20.9 milliseconds
channel desensitization [3]: did not result in desensitization
glutathione adduct formation [4]: did not form an adduct
activation or block of channel [12]: did not activate or block
activation or block of channel [13]: did not activate or block
activation or block of channel [14]: did not activate or block
inhibition of channel [15]: did not inhibit
inhibition at 10 µM [16]: > 75%
binding inhibition [17]: > 75%
agonistic or antagonistic effect on NK1 receptor [18]: did not translate to significant agonistic or antagonistic effect
inhibition of Cav1.2 [19]: did not translate to
channel activation [20]: activated
channel activation [21]: activated
channel activation [22]: activated
channel activation [23]: activated
channel activation [24]: no effect
response of chimera [25]: lost response
effect of mutation on GNE551 activation [26]: nearly abolished
activation of mutant channel [5]: failed to activate
effect of mutation on GNE551 activation [27]: not affected
effect of mutation on GNE551 activation [28]: not affected
reduction of potency by mutation [29]: six-fold
effect of mutation on sensitivity to GNE551 [30]: completely abolished
effect of mutation on sensitivity to GNE551 [31]: completely abolished
effect of mutation on activation [32]: loss of activation
response of mutant to agonist stimulation [6]: almost lost responses
open probability (Po) ([1]; GNE551 1 μM, n = 4, basal Po 0.56 ± 0.05): 0.80 ± 0.08
specificity of activation in DRG neurons [33]: solely activated TRPA1 channels
latency to nocifensive response ([7]; GNE551 10 mM, 25 μl, WT rats): reduced
residual response in TRPA1 KO rats ([7]; GNE551 10 mM, possibly vehicle effect): 13%
nocifensive behaviors ([7]; first 5 min after injection of GNE551): virtually no paw flicking, licking, or guarding
nocifensive response ([7]; intraplantar GNE551 1, 3, and 10 mM, 25 μl, WT rats): dose-dependent manner
time to plateau of nocifensive behaviors after injection ([7]; intraplantar GNE551, 30-min observation): 15 to 20 min

WaTx: cell-penetrating peptide toxin that activates TRPA1 (ASPQQAKYCYEQCNVNKVPFDQCYQMCSPLERS) [reference compound]
opening frequency [3]: 1.7 ± 0.5 Hz
single channel open probability (Po) [3]: 0.045 ± 0.012
open state dwell time [3]: 2.2 milliseconds

cell-penetrating peptide toxin WaTx (from UniProt C0HLG4 36-68)
open state dwell time of WaTx-activated channels, inside-out patches [34]: 2.2 milliseconds

B1: human TRPA1 [Ser448-Thr1078], truncated and non-functional construct for structural studies (domain or fragment)
chain: GSGGSGGSGGSGGSPLHFAASYGRINTCQRLLQDISDTRLLNEGDLHGMTPLHLAAKNGHDKVVQLLLKKGALFLSDHNGWTALHHASMGGYTQTMKVILDTNLKCTDRLDEDGNTALHFAAREGHAKAVALLLSHNADIVLNKQQASFLHLALHNKRKEVVLTIIRSKRWDECLKIFSHNSPGNKCPITEMIEYLPECMKVLLDFCMLHSTEDKSCRDYYIEYNFKYLQCPLEFTKKTPTQDVIYEPLTALNAMVQNNRIELLNHPVCKEYLLMKWLAYGFRAHMMNLGSYCLGLIPMTILVVNIKPGMAFNSTGIINETSDHSEILDTTNSYLIKTCMILVFLSSIFGYCKEAGQIFQQKRNYFMDISNVLEWIIYTTGIIFVLPLFVEIPAHLQWQCGAIAVYFYWMNFLLYLQRFENCGIFIVMLEVILKTLLRSTVVFIFLLLAFGLSFYILLNLQDPFSSPLLSIIQTFSMMLGDINYRESFLEPYLRNELAHPVLSFAQLVSFTIFVPIVLMNLLIGLAVGDIADVQKHASLKRIAMQVELHTSLEKKLPLWFLRKVDQKSTIVYPNKPRSGGMLFHIFCFLFCTGEIRQEIPNADKSLEMEILKQKYRLKDLTFLLEKQHELIKLIIQKMEIISET
binding result [35]: binds
